Laboratory results as given in ChEMBL document CHEMBL1156517, “Targeting thyroid hormone receptor-beta agonists to the liver reduces cholesterol and triglycerides and improves the therapeutic index” (Proc Natl Acad Sci U S A, 2007).
Activity calls are given as the source filed them. The calls are words filed in the database; no cut-off is given here.

Columns and labels:
[1] = system: Mus musculus; test: Decrease in liver weight in po dosed diet-induced obese C57BL/6 mouse after 14 days; assay type: functional; design: scale not given: the % may be the effect or the level left
Procedure, shortened: (§1)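 DIO mice were male C57BL/6 fed a 60%-fat (by kcal) diet from about 4 weeks of age for about 170 days. They were grouped (n = 8) to match cholesterol and body weight. Dosing was oral, once daily for 2 weeks, in 0.5% CMC/1% Lutrol F68. At kill, blood was taken by cardiac puncture for plasma TGs. The liver was removed and weighed, and hepatic TGs were measured.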

[2] = system: Mus musculus; test: Reduction in plasma cholesterol level in diet-induced obese C57BL/6 mouse at 3 mg/kg/day, po; assay type: functional; design: scale not given: the % may be the effect or the level left
Procedure, shortened: (§2)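 Male C57BL/6 mice, about 4 weeks old, fed a high-fat diet (60% kcal fat) for about 170 days. Assigned to groups (n = 8) matched for cholesterol and body weight. Dosed orally once daily in 0.5% CMC/1% Lutrol F68 for 2 weeks. Baseline blood taken by tail nick. At end, cardiac-puncture blood used for cholesterol, TGs, glucose and thyroid hormones; liver weighed and hepatic TGs measured.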

[3] = system: Mus musculus; test: Effect on hepatic LDLR mRNA level in diet-induced obese C57BL/6 mouse at 10 mg/kg, po after 3 hrs by RT-PCR; assay type: functional
Procedure, shortened: (§3)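 Single oral dose in male DIO mice: C57BL/6 mice, about 4 weeks old at start, fed a 60% fat (by kcal) diet for about 170 days. Hepatic LDLR mRNA read out at early time points (3 and 8 h) after dosing.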

[4] = system: Hepatocyte; test: Cmax per10'6 cells in Sprague-Dawley rat hepatocytes at 10 uM; assay type: ADME, Liver; design: dose 10 uM
Procedure, shortened: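 Freshly isolated rat hepatocytes were incubated with compound. Intracellular levels of the active phosphonate were followed over time and expressed per 10⁶ cells, giving Cmax and tmax.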

[5] = system: Mus musculus; test: Decrease in plasma triglyceride level in diet-induced obese C57BL/6 mouse at 3 mg/kg/day, po after 14 days; assay type: functional; design: scale not given: the % may be the effect or the level left; procedure, shortened: as §1
[6] = system: Rattus norvegicus; test: Effect on food intake in Sprague-Dawley rat at 1 mg/kg/day, po after 8 days; assay type: functional
[7] = system: Rattus norvegicus; test: Toxicity in Sprague-Dawley rat assessed as suppression of thyroid hormone axis measured by decrease in serum TSH level at 30 mg/kg, po after 7 weeks; assay type: organism-based; design: dose 30 mg/kg, route oral; conditions: in vivo, 1176 h
[8] = system: Rattus norvegicus; test: Effect on fasting blood glucose level in Sprague-Dawley rat at 1 mg/kg/day, po after 8 days by oral glucose tolerance test; assay type: functional
[9] = system: Rattus norvegicus; test: Effect on plasma insulin level in Sprague-Dawley rat at 1 mg/kg/day, po after 8 days; assay type: functional
[10] = system: Rattus norvegicus; test: Effect on plasma fatty acid level in Sprague-Dawley rat at 50 mg/kg/day, po after 8 days; assay type: functional
[11] = Clearance in Sprague-Dawley rat at 3 mg/kg, iv; assay type: ADME, organism-based; design: dose 3 mg/kg, route intravenous; conditions: in vivo
Procedure, shortened: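 Male SD rats received a single i.v. dose. Clearance and other PK parameters came from plasma concentration–time profiles of both the prodrug and the active phosphonate, values reported as mean ± SEM.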

[12] = system: Mus musculus; test: Reduction in blood glucose level in po dosed diet-induced obese C57BL/6 mouse; assay type: functional, organism-based; procedure, shortened: as §2
[13] = system: Mus musculus; test: Decrease in plasma triglyceride level in po dosed diet-induced obese C57BL/6 mouse after 14 days; assay type: functional; design: scale not given: the % may be the effect or the level left; procedure, shortened: as §1
[14] = system: Mus musculus; test: Decrease in liver triglyceride level in po dosed diet-induced obese C57BL/6 mouse after 14 days; assay type: functional; design: scale not given: the % may be the effect or the level left; procedure, shortened: as §1
[15] = system: Mus musculus; test: Decrease in body weight in diet-induced obese C57BL/6 mouse at 30 mg/kg/day, po; assay type: functional; design: scale not given: the % may be the effect or the level left
[16] = system: Rattus norvegicus; test: Effect on plasma insulin level in Sprague-Dawley rat at 50 mg/kg/day, po after 8 days; assay type: functional
[17] = system: Rattus norvegicus; test: Effect on food intake in Sprague-Dawley rat at 10 mg/kg/day, po after 8 days; assay type: functional
[18] = system: Mus musculus; test: Decrease in cholesterol level in LDLR deficient C57BL/6 mouse at 5 mg/kg/day once daily for 7 days; assay type: functional, organism-based
[19] = system: Rattus norvegicus; test: Increase in hepatic LDLR mRNA level in thyroidectomized Sprague-Dawley rat at 5 mg/kg after 24 hrs by RT-PCR relative to control; assay type: functional
Procedure, shortened: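 Male thyroidectomized SD rats given 5 mg/kg, with a parallel T₃ arm at 0.5 mg/kg. Hepatic LDLR mRNA quantified by quantitative real-time PCR.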

[20] = system: Mus musculus; test: Decrease in cholesterol level in LDLR deficient C57BL/6 mouse at 0.5 mg/kg/day once daily for 7 days; assay type: functional, organism-based
[21] = system: Rattus norvegicus; test: Effect on malic enzyme mRNA expression in po dosed Sprague-Dawley rat liver; assay type: functional, organism-based; conditions: TDE = time-dependent effect
Procedure, shortened: (§4)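 Killed 3, 8 and 24 h post-dose under 2.5% isoflurane. Pituitary and thyroid snap-frozen; liver, heart, soleus, spleen and kidney freeze-clamped. mRNA by quantitative real-time PCR, expressed as fold-change vs vehicle.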

[22] = system: Mus musculus; test: Effect on hepatic LDLR mRNA level in LDLR deficient C57BL/6 mouse at 5 mg/kg/day once daily for 7 days; assay type: functional
[23] = system: Rattus norvegicus; test: Effect on plasma insulin level in Sprague-Dawley rat at 10 mg/kg/day, po after 8 days; assay type: functional
[24] = system: Mus musculus; test: Effect on hepatic LDLR mRNA level in wild-type C57BL/6 mouse at 5 mg/kg/day once daily for 7 days; assay type: functional
[25] = system: Rattus norvegicus; test: Effect on LDLR mRNA expression in po dosed Sprague-Dawley rat liver; assay type: functional, organism-based; conditions: TDE = time-dependent effect
[26] = system: Rattus norvegicus; test: Effect on type 1 iodothyronine deiodinase mRNA expression in po dosed Sprague-Dawley rat liver; assay type: functional, organism-based; conditions: TDE = time-dependent effect; procedure, shortened: as §4
[27] = system: Mus musculus; test: Decrease in cholesterol level in wild-type C57BL/6 mouse at 0.5 mg/kg/day once daily for 7 days; assay type: functional, organism-based
[28] = system: Rattus norvegicus; test: Toxicity in Sprague-Dawley rat assessed as suppression of thyroid hormone axis measured by decrease in total 3,5,3',5'-tetraiodo-L-thyronine level at 30 mg/kg, po after 7 weeks; assay type: organism-based; design: dose 30 mg/kg, route oral; conditions: in vivo, 1176 h
[29] = system: Rattus norvegicus; test: Effect on body weight in Sprague-Dawley rat at 10 mg/kg/day, po after 8 days; assay type: functional
[30] = system: Rattus norvegicus; test: Effect on plasma fatty acid level in Sprague-Dawley rat at 1 mg/kg/day, po after 8 days; assay type: functional
[31] = system: Rattus norvegicus; test: Toxicity in Sprague-Dawley rat assessed as suppression of thyroid hormone axis measured by decrease in TSH-beta mRNA level at 30 mg/kg, po after 7 weeks; assay type: organism-based; design: dose 30 mg/kg, route oral; conditions: in vivo, 1176 h
Procedure, shortened: (§5)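 Male SD rats (n = 5–6 per group; baseline group n = 8) given vehicle (0.5% CMC/1% Lutrol F68) or drug orally once daily. One group per cohort weighed and killed by decapitation without anesthesia after 1, 2, 4 and 7 weeks. Trunk-blood serum assayed for total/free T3 and T4; TSH by [125I] radioimmunoassay with magnetic separation. Pituitary TSHβ mRNA also measured.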

[32] = Volume of distribution in Sprague-Dawley rat at 3 mg/kg, iv; assay type: ADME, organism-based; design: dose 3 mg/kg, route intravenous; conditions: in vivo
[33] = (§6) Activity of CYP3A in Sprague-Dawley rat liver microsome; assay type: ADME; conditions: microsomes
[34] = system: CYP3A; test: as §6; assay type: ADME; conditions: Sprague-Dawley, liver microsomes
[35] = system: Rattus norvegicus; test: Effect on fasting blood glucose level in Sprague-Dawley rat at 50 mg/kg/day, po after 8 days by oral glucose tolerance test; assay type: functional
[36] = system: Rattus norvegicus; test: Effect on body weight in Sprague-Dawley rat at 1 mg/kg/day, po after 8 days; assay type: functional
[37] = molecular target: Thyroid hormone receptor alpha (Homo sapiens, UniProt P10827); test: Displacement of [125I]T3 from recombinant thyroid hormone receptor alpha expressed in sf9 cells by scintillation proximity assay
Thyroid hormone receptor alpha, sequence (P10827 whole entry): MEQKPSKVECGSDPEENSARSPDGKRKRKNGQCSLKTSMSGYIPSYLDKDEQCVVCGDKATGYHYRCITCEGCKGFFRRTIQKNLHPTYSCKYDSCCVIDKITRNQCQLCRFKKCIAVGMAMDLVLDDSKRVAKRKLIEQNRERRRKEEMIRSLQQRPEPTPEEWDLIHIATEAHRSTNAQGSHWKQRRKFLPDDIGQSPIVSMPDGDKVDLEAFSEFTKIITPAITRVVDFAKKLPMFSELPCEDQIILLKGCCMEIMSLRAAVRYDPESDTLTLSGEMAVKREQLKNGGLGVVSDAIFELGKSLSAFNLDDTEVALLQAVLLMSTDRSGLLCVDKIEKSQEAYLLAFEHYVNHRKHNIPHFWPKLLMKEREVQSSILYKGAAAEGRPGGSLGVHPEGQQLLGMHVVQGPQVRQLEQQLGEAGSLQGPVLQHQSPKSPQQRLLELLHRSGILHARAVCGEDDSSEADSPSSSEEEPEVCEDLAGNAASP

[38] = system: Rattus norvegicus; test: Effect on body weight in Sprague-Dawley rat at 50 mg/kg/day, po after 8 days; assay type: functional
[39] = system: Mus musculus; test: Decrease in liver triglyceride level in diet-induced obese C57BL/6 mouse at 3 mg/kg/day, po after 14 days; assay type: functional; design: scale not given: the % may be the effect or the level left; procedure, shortened: as §1
[40] = system: Rattus norvegicus; test: Effect on food intake in Sprague-Dawley rat at 50 mg/kg/day, po after 8 days; assay type: functional
[41] = system: Rattus norvegicus; test: Effect on plasma fatty acid level in Sprague-Dawley rat at 10 mg/kg/day, po after 8 days; assay type: functional
[42] = system: Rattus norvegicus; test: Effect on SREBP-1c mRNA expression in po dosed Sprague-Dawley rat liver; assay type: functional, organism-based; conditions: TDE = time-dependent effect
[43] = system: Mus musculus; test: Decrease in cholesterol level in wild-type C57BL/6 mouse at 5 mg/kg/day once daily for 7 days; assay type: functional, organism-based
[44] = molecular target: Thyroid hormone receptor beta (Homo sapiens, UniProt P10828); test: Displacement of [125I]T3 from recombinant thyroid hormone receptor beta expressed in sf9 cells by scintillation proximity assay
Thyroid hormone receptor beta, sequence (P10828 whole entry): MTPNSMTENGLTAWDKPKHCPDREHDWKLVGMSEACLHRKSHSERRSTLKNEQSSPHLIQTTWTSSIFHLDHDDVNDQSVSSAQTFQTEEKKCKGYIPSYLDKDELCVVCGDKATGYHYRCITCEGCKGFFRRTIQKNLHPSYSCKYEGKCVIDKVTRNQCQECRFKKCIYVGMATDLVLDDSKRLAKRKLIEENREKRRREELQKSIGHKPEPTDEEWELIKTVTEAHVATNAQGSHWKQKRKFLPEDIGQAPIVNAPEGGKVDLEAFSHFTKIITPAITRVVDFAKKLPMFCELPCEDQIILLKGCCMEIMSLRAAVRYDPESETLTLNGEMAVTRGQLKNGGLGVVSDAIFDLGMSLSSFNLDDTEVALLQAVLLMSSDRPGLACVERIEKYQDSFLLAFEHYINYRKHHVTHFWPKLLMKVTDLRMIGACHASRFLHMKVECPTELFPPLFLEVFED

[45] = system: Mus musculus; test: Reduction in plasma cholesterol level in po dosed diet-induced obese C57BL/6 mouse after 2 weeks; assay type: functional; design: scale not given: the % may be the effect or the level left; procedure, shortened: as §2
[46] = system: Rattus norvegicus; test: Toxicity in Sprague-Dawley rat assessed as suppression of thyroid hormone axis measured by decrease in free 3,5,3',5'-tetraiodo-L-thyronine level at 30 mg/kg, po after 7 weeks; assay type: organism-based; design: dose 30 mg/kg, route oral; conditions: in vivo, 1176 h; procedure, shortened: as §5
[47] = system: Rattus norvegicus; test: Effect on fasting blood glucose level in Sprague-Dawley rat at 10 mg/kg/day, po after 8 days by oral glucose tolerance test; assay type: functional
[48] = Inhibition of CYP3A in Sprague-Dawley rat liver microsome at 10 uM; assay type: ADME; conditions: microsomes
[49] = organism: Rattus norvegicus; test: Reduction in plasma cholesterol level in cholesterol fed Sprague-Dawley rat; assay type: functional
[50] = system: Mus musculus; test: Effect on hepatic LDLR mRNA level in diet-induced obese C57BL/6 mouse at 10 mg/kg, po after 8 hrs by RT-PCR; assay type: functional; procedure, shortened: as §3

- Cmax [4]: 1.03 nmol
- clearance [11]: 193 mL/min/kg
- Activity [21]: tde
- Activity [26]: tde
- Vd [32]: 14.8 L/kg
- Vmax [33]: 2.74 nmol/min/mg
- Km [34]: 18.8 µM
- Ki [37]: 12.5 µM
- Ki [44]: 14.6 µM
- Activity [48]: Not Active
SMILES: Cc1cc(OCP2(=O)OCC[C@@H](c3cccc(Cl)c3)O2)cc(C)c1Cc1ccc(O)c(C(C)C)c1 (stereo not given in full) [MB07811]
- Activity [1]: 42%
- Activity [2]: 51%
- fold change (FC) [3]: 1.23
- Activity [5]: 38%
- Activity [6]: 15.1%
- Activity [7]: Active
- Activity [8]: 9 mg/dL
- Activity [9]: 0.424 ng/mL
- Activity [10]: 0.524 mM
- Activity [12]: Active
- Activity [13]: 40%
- Activity [14]: 42%
- Activity [15]: 3%
- Activity [16]: 0.402 ng/mL
- Activity [17]: 14.6%
- Activity [18]: inactive
- fold change (FC) [19]: 21.063
- Activity [20]: inactive
- Activity [22]: -10.8%
- Activity [23]: 0.342 ng/mL
- Activity [24]: -31.8%
- Activity [25]: tde
- Activity [27]: Active
- Activity [28]: Active
- Activity [29]: 37.9 g
- Activity [30]: 0.454 mM
- Activity [31]: Active
- Activity [35]: -0.5 mg/dL
- Activity [36]: 42.8 g
- Activity [38]: 49.3 g
- Activity [39]: 69%
- Activity [40]: 15.6%
- Activity [41]: 0.541 mM
- Activity [42]: tde
- Activity [43]: Active
- Activity [45]: 61%
- Activity [46]: Active
- Activity [47]: 11.8 mg/dL
- ED50 [49]: 0.4 mg/kg
- fold change (FC) [50]: 2.01
